This is an account of results in ChEMBL document CHEMBL1130411, “The practical synthesis of a methylenebisphosphonate analogue of benzamide adenine dinucleotide: inhibition of human inosine monophosphate dehydrogenase (type I and II)” (J Med Chem, 1997).

Experiment [1] relates to K562. Description: Differentiation of K-562 cells at 120 uM with out coadministration of guanosine. The class given is functional, Homo sapiens. The method, boiled down: (§1)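 Human erythroleukemia K562 cells grown in RPMI 1640 with 10% heat-inactivated calf serum, glutamine and penicillin/streptomycin; incubated 5 days with compound, with or without 30 µM guanosine. Hemoglobin expression read by benzidine staining (0.1% benzidine in 0.25% H2O2, equal volume, 5 min, room temperature); 300-400 cells counted for % benzidine-positive. Duplicates; average of three experiments.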

Experiment [2] deals with K562. Description: Differentiation of K-562 cells at 120 uM with coadministration of guanosine. Format: functional, Homo sapiens. The method, boiled down: as §1
Experiment [3] has as its system K562. Description: Differentiation of K-562 cells at 60 uM with out coadministration of guanosine. Format: functional, Homo sapiens. The method, boiled down: as §1
The test system of experiment [4] is K562. The experiment is described as follows: Differentiation of K-562 cells at 60 uM with coadministration of guanosine. The class given is functional, Homo sapiens. The method, boiled down:
as §1

Experiment [5] has as its system K562. The experiment is described as follows: Tested for inhibition of growth in human erythroleukemia K-562 cells. The class given is functional, cell-based. The procedure, abridged: (§2)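 K562 cells in RPMI 1640 with 10% heat-inactivated calf serum, glutamine, penicillin/streptomycin; seeded at 5 × 10³ per mL, compound (with or without 30 µM guanosine) added at start. After 5 days, MTT added, 3 h at 37 °C; formazan dissolved in acidified 2-propanol, absorbance 550 nm. Triplicate points; IC50 for 50% growth inhibition averaged over four experiments.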

For experiment [6], the system named is K562. Description: Inhibition of growth in human erythroleukemia K-562 cells (% of untreated control). Format: functional. The method, boiled down:
as §2

Experiment [7] concerns K562. Description: Differentiation of K-562 cells at 19 uM with coadministration of guanosine. Format: functional, Homo sapiens. The method, boiled down:
as §1

Experiment [8] concerns K562. Description: Differentiation of K-562 cells at 19 uM with out coadministration of guanosine. Format: functional, Homo sapiens. The method, boiled down: as §1
Experiment [9] relates to K562. The experiment is described as follows: Differentiation of K-562 cells at 3.8 uM with out coadministration of guanosine. The class given is functional, Homo sapiens. The method, boiled down:
as §1

Experiment [10] concerns K562. The experiment is described as follows: Differentiation of K-562 cells at 3.8 uM with coadministration of guanosine. Format: functional, Homo sapiens. The procedure, abridged: as §1
Experiment [11] has as its system K562. Description: Differentiation of K-562 cells at 15 uM with coadministration of guanosine. Format: functional, Homo sapiens. The method, boiled down:
as §1

Experiment [12] has as its system K562. The experiment is described as follows: Differentiation of K-562 cells at 15 uM with out coadministration of guanosine. The class given is functional, Homo sapiens. The procedure, abridged:
as §1

The subject of experiment [13] is K562. The experiment is described as follows: Differentiation of K-562 cells at 30 uM with coadministration of guanosine. The class given is functional, Homo sapiens. The method, boiled down: as §1
Experiment [14] has as its system K562. Description: Differentiation of K-562 cells at 30 uM with out coadministration of guanosine. The class given is functional, Homo sapiens. The method, boiled down:
as §1

Experiment [15] relates to K562. Description: Differentiation of K-562 cells at 7.5 uM with coadministration of guanosine. The class given is functional, Homo sapiens. The method, boiled down: as §1
Experiment [16] concerns K562. The experiment is described as follows: Differentiation of K-562 cells at 7.5 uM with out coadministration of guanosine. The class given is functional, Homo sapiens. The method, boiled down: as §1

As usually defined, the pIC50 is the IC50 on a negative log10 scale, so that one unit is a factor of ten. Low readings indicate a high IC50, high ones a low IC50.

pIC50: −log10 of the molar value.

For the compound `NC(=O)c1cccc([C@@H]2O[C@H](COP(=O)(O)CP(=O)(O)OC[C@@H]3O[C@H](n4cnc5c(N)ncnc54)[C@@H](O)[C@H]3O)[C@@H](O)[C@H]2O)c1`, the Benzidine positive cells in [1] is given as 75%; in experiment [2], 17%; in [3], 45%; in [4], 15%. For the same compound, the pIC50 in experiment [5] was 4.22. Besides, the “Growth inhibition (% of untreated control)” value in experiment [6] is recorded as 90%.

On to `NC(=O)c1csc([C@@H]2O[C@H](CO)[C@@H](O)[C@H]2O)n1` [TIAZOFURIN], for which the “Growth inhibition (% of untreated control)” value in [6] amounted to 90%. Besides, the Benzidine positive cells in [7] is 40%; in [8], 80%; in experiment [9] it was 36%; in [10] it was 12%.

With `NC(=O)c1csc([C@@H]2O[C@H](COP(=O)(O)CP(=O)(O)OC[C@@H]3O[C@H](n4cnc5c(N)ncnc54)[C@@H](O)[C@H]3O)[C@@H](O)[C@H]2O)n1`, the Benzidine positive cells in experiment [11] came to 23%; in [12] it was 34%; in experiment [13], 30%; in experiment [14], 85%. Further, the “Growth inhibition (% of untreated control)” value in experiment [6] is listed as 90%.

On to `NC(=O)c1csc([C@H]2O[C@@H](COP(=O)(O)OP(=O)(O)OC[C@H]3O[C@@H](n4cnc5c(N)ncnc54)[C@H](O)[C@@H]3O)[C@H](O)[C@@H]2O)n1`, for which the Benzidine positive cells is 30% in experiment [11], 70% in [12], 15% in [15] and 50% in experiment [16]. Besides, in [6], the “Growth inhibition (% of untreated control)” value was found to be 80%.
